# Screening data: PubChem BioAssay, Broad Institute
# Ecoli rRNA inh = inhibits bacterial ribosomal RNA function over humanized ribosomes; E. coli WT GFP vs humanized-ribosome RFP mutants, fluorescence, 24 h; hits give low values; DMSO median 0, no signal -100; GFP signal change (wild-type ribosome), % (no concentration beside the values); 1.6% of 350,000 active;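 active means significant combined selectivity score with lowered wild-type GFP, culture density cut under 30%, mutant RFP and density less affected; inactive means any of these conditions unmet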
# Cneo AK release = causes C. neoformans cell lysis; adenylate kinase release luminescence, 4 h; normalised: neutral wells 0, clomiphene wells 100; lysis activity, % at 15 µM; 0.2% of 360,000 active;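 active means mean lysis activity across replicates of at least 80%, whatever share of replicates individually reach that level; inactive means mean lysis activity below 80%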
#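 Assay system: Cryptococcus neoformans yeast cells / Dosing: single-point compound dose / Timing: 4 h at 37 °C static, read 1 h later / Measured by: luminescence of released adenylate kinase using an AK detection reagent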
# miR-122 sensor = miR-122 inhibition in Huh7 cells | AID 602342 | Huh7 miR-122 Renilla luciferase sensor, 48 h; neutral wells = 0, positive control = 100 | 0.3% of 340,000 active | activation (reporter increase), % at 12.5 µM;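 active means mean replicate activation score at least 90 and every replicate individually at or above 90; inconclusive means only one of the two criteria met; inactive means neither criterion met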;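 further: higher luciferase means less miR-122 activity so hits act as miR-122 inhibitors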
# E-selectin induc = induces E-selectin expression in human endothelial cells | HUVEC E-selectin immunofluorescence imaging; normalized: neutral wells 0, TNF-alpha wells 100 | P16581 | 0.37% of 260,000 active | activation, % at 7.58 µM;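 active means mean E-selectin-positive cell signal at least 10% of the positive control, reached in at least 60% of replicates, without over 20% cell loss; inconclusive means no rule given, readout overlaps actives, possibly toxicity-flagged; inactive means the rest, including those meeting only one limit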
# Target sequence (P16581 whole entry, looked up): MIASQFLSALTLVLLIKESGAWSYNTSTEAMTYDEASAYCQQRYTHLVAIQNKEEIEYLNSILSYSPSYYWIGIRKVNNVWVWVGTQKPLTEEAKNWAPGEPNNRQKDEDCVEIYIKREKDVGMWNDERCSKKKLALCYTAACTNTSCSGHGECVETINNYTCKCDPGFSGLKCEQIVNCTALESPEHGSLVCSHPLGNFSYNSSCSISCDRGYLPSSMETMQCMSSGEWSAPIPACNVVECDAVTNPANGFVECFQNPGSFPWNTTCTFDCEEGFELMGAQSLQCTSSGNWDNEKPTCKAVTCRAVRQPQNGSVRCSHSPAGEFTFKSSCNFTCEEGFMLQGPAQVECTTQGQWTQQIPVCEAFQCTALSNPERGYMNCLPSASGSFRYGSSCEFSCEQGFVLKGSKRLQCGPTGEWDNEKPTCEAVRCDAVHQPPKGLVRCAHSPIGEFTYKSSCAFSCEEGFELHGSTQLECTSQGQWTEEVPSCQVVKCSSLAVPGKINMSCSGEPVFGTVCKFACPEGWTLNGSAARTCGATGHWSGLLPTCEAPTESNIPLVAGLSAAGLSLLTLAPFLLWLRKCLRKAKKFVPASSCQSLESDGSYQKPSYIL
#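 Test system: HUVEC | Signal: Immunofluorescence imaging | Read-out: Percent E-selectin-positive cells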
# DENV2 CPE rescue = DENV2-induced cell death inhibition | DENV2-infected cells, cytopathic effect rescue, plate reader | CPE inhibition, % at 9.99 µM | 1.7% of 350,000 active; in the data active means CPE inhibition above about 20%, passing the limit was not always enough; inconclusive means no clear call, values can overlap the other calls; tested in BHK-21 cells;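 further: 0% = median of neutral control wells and 100% = median of positive control wells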
# Starred values were filed as active, the others as inactive; ? = inconclusive; . = not tested or not shown; ! = not active in a repeat; [ ] = dose if it differs, or a comment. Rows were chosen to be rich in hits. Some 3.1% of all compounds tested hit in one or more screens of this group.
SMILES,Ecoli rRNA inh,Cneo AK release,miR-122 sensor,E-selectin induc,DENV2 CPE rescue
COc1ccc(NC(=O)Nc2ccc3c(c2)CC(=O)N([C@H](C)CO)C[C@@H](C)[C@H](CN(C)Cc2ccc(C(=O)Nc4ccccc4N)cc2)O3)cc1,5,.,.,.,55*
CCN(CC)c1ccc(/C=C(\C#N)C(N)=S)cc1,-23*,.,.,0,-4
C[C@H]1CNC(=O)c2c(C(=O)Nc3ccc(CNC(=O)OC(C)(C)C)cc3)ncn21,-25*,-1,0,0,7
C[C@@H]1CCCCO[C@@H](CN(C)Cc2ccccc2)[C@H](C)CN([C@@H](C)CO)C(=O)c2cc(NC(=O)NC3CCCCC3)ccc2O1,4,49,2[16.7 µM],0,24*
CCOC(=O)[C@H]1[C@H]2COc3ccc(Br)cc3[C@@H]2N2C(=O)CN(Cc3ccco3)C(=O)[C@@]12C,-5,-2,14,0,50*
OC(COC(c1ccc(F)cc1)c1ccc(F)cc1)CN1CCCC(C(F)(F)F)C1 (centres undefined),-23*,0,-7,0,-1
COCC1=C2[C@@H](CCc3ccccc3)OB(O)C[C@@H]2n2c(=O)n(-c3ccccc3)c(=O)n2C1,.,-1,.,.,8
COCCNC(=O)C1(C)CCCN(C(=O)c2ccc(C(F)(F)F)cc2)C1 (centres undefined),22,10,.,0,50*
O=S1(=O)CCOC[C@H](Cc2ccccc2)N1Cc1cccc(F)c1,-28,1,-1,0,32*
O=C(N[C@H]1CC[C@@H](CCNS(=O)(=O)c2ccc(F)cc2)O[C@H]1CO)C1CCC1,-1,0,.,0,-10
Cc1cc(C)c(C(=O)/C=C/c2cccc3ccccc23)c(=O)[nH]1,10,.,.,2,-2
Cn1c(=O)c2c(nc3n2CC(O)CN3c2ccc(O)cc2)n(C)c1=O (centres undefined),9,-1,-2,1,39*
CCN(CC)S(=O)(=O)c1cccc(NC(=O)c2ccc(SC)cc2OC)c1,-25*,0,-2,0,16
Cc1noc(C)c1NC(=O)N(C)C[C@@H]1OCCCC[C@@H](C)Oc2ccc(NC(=O)Nc3ccc4c(c3)OCO4)cc2C(=O)N([C@H](C)CO)C[C@@H]1C,1,1,9[16.7 µM],0,-2
Cc1cccc(Oc2nccc(C(F)(F)F)c2C(=O)Nc2ccc(F)cc2F)c1,14,.,.,1,32*
COc1ccc2c3c(n(C)c2c1)[C@@H](CO)N(S(C)(=O)=O)CC31CCN(CC2CCCC2)CC1,-2,.,.,0,56*
CCn1nnc(NC(=S)NC(=O)c2ccc(-c3cccc(Cl)c3)o2)n1,-21*,4,-5,.,-2
COc1ccccc1/C=C1\SC(=S)N(C(C(=O)O)c2ccccc2)C1=O (centres undefined),-37*,.,.,.,12
CSCC[C@H](NC(=O)OC(C)(C)C)C(=O)N1CCC(C(=O)N[C@@H](C)C(=O)NCc2ccc(F)cc2)CC1,3,1,2,.,36*
CN(C)CC#Cc1ccc([C@@H]2[C@H]3CN(C(=O)C4CC4)CCCCN3[C@H]2CO)cc1,.,-3,-28[16.7 µM],.,3
CO[C@@H]1CN(C)C(=O)c2ccc(NS(C)(=O)=O)cc2OC[C@H](C)N(Cc2ccccc2)C[C@@H]1C,2,.,.,.,.
CC(=O)N[C@H]1C[C@@H]2O[C@H](CO)CC[C@@H]2O[C@@H]1CCc1ccc(C#CCc2ccccc2)cc1,.,.,.,.,0
CO[C@H](CN(C)S(=O)(=O)c1ccc(Cl)cc1)[C@@H](C)CN(Cc1ccccc1Cl)[C@@H](C)CO,-2,-11,.,0,-1
COc1ccc2c3c([nH]c2c1)[C@@H](CO)N(C(=O)Cc1ccccn1)CC31CCN(Cc2ccccn2)CC1,4,.,.,1,-4
O=C(N[C@H]1CC[C@H](CCNS(=O)(=O)c2ccc(Cl)cc2)O[C@H]1CO)c1cccc(F)c1,-6,52,.,0,55*
SMILES,Ecoli rRNA inh,Cneo AK release,miR-122 sensor,E-selectin induc,DENV2 CPE rescue
Cn1cc(/C=C2\SC(=O)N(c3ccc(O)cc3)C2=O)c2ccccc21,-35*,-2,.,0,-15
Cc1c(Cl)cnc(NC(=O)COC(=O)Cc2coc3ccc4ccccc4c23)c1Cl,-1,0,-3,.,86*
O=c1oc(-c2cccc(Cl)c2)nc2c1cnn2-c1ccccc1,.,-7,-3,.,.
NNC(=O)c1ccc(COc2ccccc2)cc1,5,4,-9,1,6
Cc1noc(C)c1NC(=O)Nc1ccc2c(c1)CC(=O)N([C@@H](C)CO)C[C@@H](C)[C@H](CN(C)Cc1ccc3c(c1)OCO3)O2,-1,-1,0[16.7 µM],.,-12
Cc1ccc(OCCn2c(=S)[nH]c3ccccc32)c(C(C)C)c1,-31,97*,32,.,-9
COc1ccc(Cl)cc1N1C(=O)CC(N2CCN(S(=O)(=O)c3ccccc3F)CC2)C1=O (centres undefined),-11,3,-2,0,37*
O=C([C@H]1[C@H](CO)[C@H]2Cn3c(ccc(-c4ccccc4)c3=O)[C@@H]1N2)N1CCCCC1,4,54,.,0,1
CCC(C(=O)Nc1c(C)cccc1C)n1c(-c2ccc(=O)[nH]c2)nc2ccccc21 (centres undefined),2,.,.,0,33*
COc1ccccc1NC(=O)N1CCN(c2ccccn2)CC1,8,-2,-11,1,31*
C[C@@H]1CCCCO[C@@H](CN(C)S(=O)(=O)c2ccccc2)[C@H](C)CN([C@H](C)CO)C(=O)c2cc(NS(=O)(=O)c3cccs3)ccc2O1,-4,-4,-15[16.7 µM],.,-10
C[C@@H]1CN([C@H](C)CO)C(=O)Cc2cc(NS(=O)(=O)c3ccc(Cl)cc3)ccc2O[C@H]1CN(C)C,1,2,-2[16.7 µM],.,-5
COc1ccc(-c2csc(NC(=O)c3c(C)noc3C)n2)cc1,-6,2,-2,.,-1
Cc1ccc(/C=C2\SC(=S)N(CCCC(=O)N3CCOCC3)C2=O)cc1,-26*,-2,-18,0,-2
O=C(C(=NNc1ccccc1)c1ccccc1)c1ccccc1,-9,-1,-6,0,1
Cc1ccc(C(=O)OCC(=O)Nc2cccc(S(=O)(=O)NC3=NCCCCC3)c2)c(C)c1,-22*,-2,.,0,-2
O=S(=O)(NCCc1ccncc1)c1ccc(Br)cc1,.,0,192*,.,.
CC1(C#N)c2ccccc2C(Br)=CN1C(=O)c1ccccc1 (centres undefined),-21,0,.,0,31*
O=C(N[C@@H]1CC[C@@H](CCNC(=O)c2ccccc2F)O[C@H]1CO)c1ccc2c(c1)OCO2,-1,-1,.,0,-6
CC1CC(C)CN(C(=O)/C=C/c2ccc([N+](=O)[O-])s2)C1 (centres undefined),-29*,1,.,.,-4
Cc1ccc(S(=O)(=O)N(C)C[C@H]2Oc3ncc(-c4ccncc4)cc3C(=O)N([C@H](C)CO)C[C@H]2C)cc1,0,0,0[16.7 µM],0,?
